# The source made the active and inactive calls. The rule behind the calls is not given here.
# Target: E3 ubiquitin-protein ligase Mdm2 (Homo sapiens) (UniProt Q00987)
# Assay: Inhibition of wild type Mdm2 at 20 ug/mL after 2 hrs by cell-based luciferase assay
# Settings: not given
# E3 ubiquitin-protein ligase Mdm2 (Homo sapiens), sequence (Q00987 whole entry, looked up): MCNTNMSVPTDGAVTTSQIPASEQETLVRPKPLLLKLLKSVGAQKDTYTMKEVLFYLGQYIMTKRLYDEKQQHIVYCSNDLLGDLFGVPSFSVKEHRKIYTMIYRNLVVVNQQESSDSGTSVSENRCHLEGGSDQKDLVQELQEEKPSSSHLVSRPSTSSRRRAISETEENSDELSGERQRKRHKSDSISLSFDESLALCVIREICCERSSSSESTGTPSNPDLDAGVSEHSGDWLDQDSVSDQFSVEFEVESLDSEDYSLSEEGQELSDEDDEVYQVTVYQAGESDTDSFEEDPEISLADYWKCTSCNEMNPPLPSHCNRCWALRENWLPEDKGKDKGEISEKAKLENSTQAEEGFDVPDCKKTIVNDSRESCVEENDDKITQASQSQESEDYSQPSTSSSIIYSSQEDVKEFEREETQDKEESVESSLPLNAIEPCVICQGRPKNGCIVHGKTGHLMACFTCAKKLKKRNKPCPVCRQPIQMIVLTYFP
row,Structure (SMILES),inhibition
1,CN1C(=O)C(Cc2nccc3c4ccccc4n(C(=O)OC(C)(C)C)c23)C(=O)N(C)C1=O,inactive
2,CCOC(=O)C(C)C1NCCc2c1[nH]c1ccccc21 (stereo not given),inactive
3,CCOC(=O)C(C)C1c2[nH]c3ccccc3c2CCN1C(=O)OC(C)(C)C (stereo not given),inactive
4,COC(OC)C1NCCc2c1[nH]c1ccccc21 (stereo not given),inactive
5,CC(CC1C(=O)N(C)C(=O)N(C)C1=O)C1NCCc2c1[nH]c1ccccc21 (stereo not given),inactive
6,COC(=O)CC1c2[nH]c3ccccc3c2CCN1Cc1ccccc1 (stereo not given),inactive

# System: E3 ubiquitin-protein ligase Mdm2 (Homo sapiens), Q00987 [C464A]
# Sequence (Q00987 whole entry C464A): as the sequence (Q00987 whole entry, looked up) above, with C464A counted along it
# Assay: Inhibition of Mdm2 C464A mutant at 20 ug/mL after 2 hrs by cell-based luciferase assay
# Settings: not given
row,Structure (SMILES),inhibition
1,CN1C(=O)C(Cc2nccc3c4ccccc4n(C(=O)OC(C)(C)C)c23)C(=O)N(C)C1=O,inactive
2,CCOC(=O)C(C)C1NCCc2c1[nH]c1ccccc21 (stereo not given),inactive
3,CCOC(=O)C(C)C1c2[nH]c3ccccc3c2CCN1C(=O)OC(C)(C)C (stereo not given),inactive
4,COC(OC)C1NCCc2c1[nH]c1ccccc21 (stereo not given),inactive
5,CC(CC1C(=O)N(C)C(=O)N(C)C1=O)C1NCCc2c1[nH]c1ccccc21 (stereo not given),inactive
6,COC(=O)CC1c2[nH]c3ccccc3c2CCN1Cc1ccccc1 (stereo not given),inactive

# System: HT-1080
# Assay: Cytotoxicity against human HT1080 cells after 48 hrs by alamar blue assay
# Assay type: functional
# Settings: HT-1080, 48 h, read-out: LC50 (the source's name)
row,Structure (SMILES),CC50
1,CCOC(=O)C(C)C1c2[nH]c3ccccc3c2CCN1C(=O)OC(C)(C)C (stereo not given),53.7 µM

# System: RKO
# Assay: Cytotoxicity against human RKO cells after 48 hrs by alamar blue assay
# Assay type: functional
# Settings: read-out: LC50 (the source's name)
row,Structure (SMILES),CC50
1,CCOC(=O)C(C)C1c2[nH]c3ccccc3c2CCN1C(=O)OC(C)(C)C (stereo not given),27.9 µM
2,CC(CC1C(=O)N(C)C(=O)N(C)C1=O)C1NCCc2c1[nH]c1ccccc21 (stereo not given),54.3 µM

# System: MCF7
# Assay: Cytotoxicity against human MCF7 cells after 48 hrs by alamar blue assay
# Assay type: functional
# Settings: MCF7, 48 h, read-out: LC50 (the source's name)
row,Structure (SMILES),CC50
1,CCOC(=O)C(C)C1c2[nH]c3ccccc3c2CCN1C(=O)OC(C)(C)C (stereo not given),23.6 µM

# System: U2OS
# Assay: Cytotoxicity against human U2OS cells after 48 hrs by alamar blue assay
# Assay type: functional
# Settings: read-out: LC50 (the source's name)
row,Structure (SMILES),CC50
1,CCOC(=O)C(C)C1c2[nH]c3ccccc3c2CCN1C(=O)OC(C)(C)C (stereo not given),53.7 µM

# System: not listed separately
# Assay: Cytotoxicity against human HT1299 cells after 48 hrs by alamar blue assay
# Assay type: functional
# Settings: HT1299, 48 h, read-out: LC50 (the source's name)
row,Structure (SMILES),CC50
1,CCOC(=O)C(C)C1c2[nH]c3ccccc3c2CCN1C(=O)OC(C)(C)C (stereo not given),53.7 µM

# System: not listed separately
# Assay: Cytotoxicity against human BJeH cells expressing wild type RAS after 48 hrs by alamar blue assay
# Assay type: functional, cell-based
# Settings: not given
row,Structure (SMILES),EC50
1,COc1ccc(N(C(=O)CCl)C(C(=O)NCCc2ccccc2)c2cccs2)cc1Cl (stereo not given),0.58 µM

# Same assay, conditions: read-out: LC50 (the source's name)
row,Structure (SMILES),CC50
1,CCOC(=O)C(C)C1NCCc2c1[nH]c1ccccc21 (stereo not given),73.5 µM
2,CC(CC1C(=O)N(C)C(=O)N(C)C1=O)C1NCCc2c1[nH]c1ccccc21 (stereo not given),54.3 µM

# System: not listed separately
# Assay: Cytotoxicity against human BJeLR cells expressing RAS G12V mutant after 48 hrs by alamar blue assay
# Assay type: functional, cell-based
# Settings: not given
row,Structure (SMILES),EC50
1,COc1ccc(N(C(=O)CCl)C(C(=O)NCCc2ccccc2)c2cccs2)cc1Cl (stereo not given),0.025 µM

# Same assay, conditions: read-out: LC50 (the source's name)
row,Structure (SMILES),CC50
1,CCOC(=O)C(C)C1NCCc2c1[nH]c1ccccc21 (stereo not given),31.6 µM
2,COC(OC)C1NCCc2c1[nH]c1ccccc21 (stereo not given),81.3 µM
3,CC(CC1C(=O)N(C)C(=O)N(C)C1=O)C1NCCc2c1[nH]c1ccccc21 (stereo not given),54.3 µM
4,COC(=O)CC1c2[nH]c3ccccc3c2CCN1Cc1ccccc1 (stereo not given),59.8 µM

# System: HT-1080
# Assay: Cytotoxicity against human HT1080 cells at 20 ug/mL after 48 hrs by alamar blue assay
# Assay type: functional, cell-based
# Settings: not given
# In short: (§1)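 Each cell line exposed for 48 h to a 2-fold, 12-point dilution series beginning at 20 µg/mL. Viability by Alamar blue; LC50 derived from the curves.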
row,Structure (SMILES),Activity
1,CN1C(=O)C(Cc2nccc3c4ccccc4n(C(=O)OC(C)(C)C)c23)C(=O)N(C)C1=O,inactive
2,CCOC(=O)C(C)C1NCCc2c1[nH]c1ccccc21 (stereo not given),inactive
3,COC(OC)C1NCCc2c1[nH]c1ccccc21 (stereo not given),inactive
4,CC(CC1C(=O)N(C)C(=O)N(C)C1=O)C1NCCc2c1[nH]c1ccccc21 (stereo not given),inactive
5,COC(=O)CC1c2[nH]c3ccccc3c2CCN1Cc1ccccc1 (stereo not given),inactive

# System: RKO
# Assay: Cytotoxicity against human RKO cells at 20 ug/mL after 48 hrs by alamar blue assay
# Assay type: functional, cell-based
# Settings: not given
# In short: as §1
row,Structure (SMILES),Activity
1,CN1C(=O)C(Cc2nccc3c4ccccc4n(C(=O)OC(C)(C)C)c23)C(=O)N(C)C1=O,inactive
2,CCOC(=O)C(C)C1NCCc2c1[nH]c1ccccc21 (stereo not given),inactive
3,COC(OC)C1NCCc2c1[nH]c1ccccc21 (stereo not given),inactive
4,COC(=O)CC1c2[nH]c3ccccc3c2CCN1Cc1ccccc1 (stereo not given),inactive

# System: MCF7
# Assay: Cytotoxicity against human MCF7 cells at 20 ug/mL after 48 hrs by alamar blue assay
# Assay type: functional, cell-based
# Settings: not given
# In short: as §1
row,Structure (SMILES),Activity
1,CN1C(=O)C(Cc2nccc3c4ccccc4n(C(=O)OC(C)(C)C)c23)C(=O)N(C)C1=O,inactive
2,CCOC(=O)C(C)C1NCCc2c1[nH]c1ccccc21 (stereo not given),inactive
3,COC(OC)C1NCCc2c1[nH]c1ccccc21 (stereo not given),inactive
4,CC(CC1C(=O)N(C)C(=O)N(C)C1=O)C1NCCc2c1[nH]c1ccccc21 (stereo not given),inactive
5,COC(=O)CC1c2[nH]c3ccccc3c2CCN1Cc1ccccc1 (stereo not given),inactive

# System: U2OS
# Assay: Cytotoxicity against human U2OS cells at 20 ug/mL after 48 hrs by alamar blue assay
# Assay type: functional, cell-based
# Settings: not given
row,Structure (SMILES),Activity
1,CN1C(=O)C(Cc2nccc3c4ccccc4n(C(=O)OC(C)(C)C)c23)C(=O)N(C)C1=O,inactive
2,CCOC(=O)C(C)C1NCCc2c1[nH]c1ccccc21 (stereo not given),inactive
3,COC(OC)C1NCCc2c1[nH]c1ccccc21 (stereo not given),inactive
4,COC(=O)CC1c2[nH]c3ccccc3c2CCN1Cc1ccccc1 (stereo not given),inactive

# System: HT1299
# Assay: Cytotoxicity against human HT1299 cells at 20 ug/mL after 48 hrs by alamar blue assay
# Assay type: functional, cell-based
# Settings: not given
# In short: as §1
row,Structure (SMILES),Activity
1,CN1C(=O)C(Cc2nccc3c4ccccc4n(C(=O)OC(C)(C)C)c23)C(=O)N(C)C1=O,inactive
2,CCOC(=O)C(C)C1NCCc2c1[nH]c1ccccc21 (stereo not given),inactive
3,COC(OC)C1NCCc2c1[nH]c1ccccc21 (stereo not given),inactive
4,CC(CC1C(=O)N(C)C(=O)N(C)C1=O)C1NCCc2c1[nH]c1ccccc21 (stereo not given),inactive
5,COC(=O)CC1c2[nH]c3ccccc3c2CCN1Cc1ccccc1 (stereo not given),inactive

# System: BJeH
# Assay: Cytotoxicity against human BJeH cells expressing wild type RAS at 20 ug/mL after 48 hrs by alamar blue assay
# Assay type: functional, cell-based
# Settings: not given
row,Structure (SMILES),Activity
1,CN1C(=O)C(Cc2nccc3c4ccccc4n(C(=O)OC(C)(C)C)c23)C(=O)N(C)C1=O,inactive
2,CCOC(=O)C(C)C1c2[nH]c3ccccc3c2CCN1C(=O)OC(C)(C)C (stereo not given),inactive
3,COC(OC)C1NCCc2c1[nH]c1ccccc21 (stereo not given),inactive
4,COC(=O)CC1c2[nH]c3ccccc3c2CCN1Cc1ccccc1 (stereo not given),inactive

# System: BJeLR
# Assay: Cytotoxicity against human BJeLR cells expressing RAS G12V mutant at 20 ug/mL after 48 hrs by alamar blue assay
# Assay type: functional, cell-based
# Settings: not given
row,Structure (SMILES),Activity
1,CN1C(=O)C(Cc2nccc3c4ccccc4n(C(=O)OC(C)(C)C)c23)C(=O)N(C)C1=O,inactive
2,CCOC(=O)C(C)C1c2[nH]c3ccccc3c2CCN1C(=O)OC(C)(C)C (stereo not given),inactive
